In ChEMBL document CHEMBL4376860, “Discovery of Novel Dual Poly(ADP-ribose)polymerase and Phosphoinositide 3-Kinase Inhibitors as a Promising Strategy for Cancer Therapy” (J Med Chem, 2020):
pIC50: −log10 of the molar value. One block for each compound: values may come before it. The source made the active and inactive calls. The rule behind the calls is not given here.

Columns and labels:
[1] = target: Poly [ADP-ribose] polymerase 1 (Homo sapiens, UniProt P09874); assay: Inhibition of recombinant human PARP1 using histone as substrate after 1 hr in presence of biotinylated NAD+ by ELISA
Sequence of Poly [ADP-ribose] polymerase 1 (P09874 whole entry, canonical isoform): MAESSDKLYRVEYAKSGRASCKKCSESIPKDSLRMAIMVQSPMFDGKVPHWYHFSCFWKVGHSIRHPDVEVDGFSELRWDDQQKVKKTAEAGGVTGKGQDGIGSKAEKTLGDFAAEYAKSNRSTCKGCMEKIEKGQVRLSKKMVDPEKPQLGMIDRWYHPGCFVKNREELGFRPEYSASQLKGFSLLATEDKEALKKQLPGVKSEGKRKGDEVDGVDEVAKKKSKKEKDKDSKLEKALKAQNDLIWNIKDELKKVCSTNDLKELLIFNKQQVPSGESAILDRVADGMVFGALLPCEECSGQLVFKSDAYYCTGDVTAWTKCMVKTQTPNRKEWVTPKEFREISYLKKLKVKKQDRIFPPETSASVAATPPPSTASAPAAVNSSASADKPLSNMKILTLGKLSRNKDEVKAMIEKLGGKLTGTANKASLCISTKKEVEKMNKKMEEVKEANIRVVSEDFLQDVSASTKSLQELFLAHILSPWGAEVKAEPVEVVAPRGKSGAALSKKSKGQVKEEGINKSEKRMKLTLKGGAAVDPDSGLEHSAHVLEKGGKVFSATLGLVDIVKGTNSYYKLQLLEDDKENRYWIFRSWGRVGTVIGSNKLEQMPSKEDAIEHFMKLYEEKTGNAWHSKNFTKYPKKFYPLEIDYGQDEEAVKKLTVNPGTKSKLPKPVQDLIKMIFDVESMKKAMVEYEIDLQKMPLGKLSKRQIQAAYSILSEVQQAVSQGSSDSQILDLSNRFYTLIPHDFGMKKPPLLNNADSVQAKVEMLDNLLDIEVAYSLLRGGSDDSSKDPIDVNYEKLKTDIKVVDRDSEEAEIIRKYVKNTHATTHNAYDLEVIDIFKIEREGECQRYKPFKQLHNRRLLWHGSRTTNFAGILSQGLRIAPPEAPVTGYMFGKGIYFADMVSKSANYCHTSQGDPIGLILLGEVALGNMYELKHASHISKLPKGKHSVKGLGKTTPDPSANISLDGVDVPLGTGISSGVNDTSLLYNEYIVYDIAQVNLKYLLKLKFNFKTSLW

[2] = target: Phosphatidylinositol 4,5-bisphosphate 3-kinase catalytic subunit alpha isoform (Homo sapiens, UniProt P42336); assay: Inhibition of PI3Kalpha (unknown origin) using PIP2 as substrate measured after 1 hr by ADP-glo plus luminescence assay
Sequence of Phosphatidylinositol 4,5-bisphosphate 3-kinase catalytic subunit alpha isoform (P42336 whole entry, canonical isoform): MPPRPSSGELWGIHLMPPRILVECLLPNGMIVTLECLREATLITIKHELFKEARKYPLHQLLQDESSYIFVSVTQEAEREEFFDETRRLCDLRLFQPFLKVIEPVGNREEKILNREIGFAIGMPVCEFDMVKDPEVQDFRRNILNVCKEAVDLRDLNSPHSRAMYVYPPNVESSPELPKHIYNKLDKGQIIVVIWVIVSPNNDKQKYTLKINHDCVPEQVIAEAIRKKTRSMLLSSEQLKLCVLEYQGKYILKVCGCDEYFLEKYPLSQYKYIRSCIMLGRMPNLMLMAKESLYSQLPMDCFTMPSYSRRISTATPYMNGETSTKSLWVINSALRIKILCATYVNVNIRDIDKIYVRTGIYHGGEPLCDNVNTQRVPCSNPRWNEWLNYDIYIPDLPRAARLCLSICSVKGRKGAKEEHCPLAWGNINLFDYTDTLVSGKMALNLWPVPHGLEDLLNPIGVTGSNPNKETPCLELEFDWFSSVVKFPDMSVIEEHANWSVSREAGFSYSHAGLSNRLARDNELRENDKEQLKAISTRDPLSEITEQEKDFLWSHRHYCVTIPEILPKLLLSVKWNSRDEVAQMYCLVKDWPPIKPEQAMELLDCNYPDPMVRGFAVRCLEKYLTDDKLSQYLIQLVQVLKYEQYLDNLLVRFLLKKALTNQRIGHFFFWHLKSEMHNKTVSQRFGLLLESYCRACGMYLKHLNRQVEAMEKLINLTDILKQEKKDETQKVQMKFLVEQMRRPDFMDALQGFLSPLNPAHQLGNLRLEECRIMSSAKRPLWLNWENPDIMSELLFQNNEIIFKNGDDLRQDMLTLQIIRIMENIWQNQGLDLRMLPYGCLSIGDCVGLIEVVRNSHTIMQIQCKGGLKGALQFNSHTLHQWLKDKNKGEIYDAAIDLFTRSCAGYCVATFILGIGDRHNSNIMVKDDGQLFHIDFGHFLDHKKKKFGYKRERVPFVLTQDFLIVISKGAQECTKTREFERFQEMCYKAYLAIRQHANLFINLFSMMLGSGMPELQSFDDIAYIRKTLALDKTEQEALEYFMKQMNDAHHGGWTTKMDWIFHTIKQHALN

Homo sapiens = organism: Homo sapiens; assay: Selectivity ratio of IC50 for recombinant human PARP1 to IC50 for PI3Kalpha (unknown origin)
HCT-116 = assay: Antiproliferative activity against human HCT116 cells measured after 7 days by Celltiter-glo assay; assay type: functional, cell-based; settings: HCT-116, 168 h
Procedure, shortened: (§1)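 Cells maintained in RPMI1640 with 10% FBS at 37 °C, 5% CO2. Seeded the day before dosing, grown 12 h, then exposed to graded compound concentrations for 7 days. CellTiter-Glo reagent added, 10 min at room temperature, luminescence read. Inhibition % = (1-(RLU compound - RLU blank)/(RLU DMSO - RLU blank))×100. IC50 from nonlinear regression, normalized dose-response fit.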

MDA-MB-468 [3] = assay: Induction of apoptosis in human MDA-MB-468 cells assessed as viable cells at 1 uM measured after 72 hrs by Annexin V-FITC/propidium iodide staining based flow cytometry (reference value: 95.2%); assay type: functional; settings: MDA-MB-468, 72 h, read-out: Activity
MDA-MB-231 = assay: Antiproliferative activity against human MDA-MB-231 cells measured after 7 days by Celltiter-glo assay; assay type: functional, cell-based; settings: MDA-MB-231, 168 h; procedure, shortened: as §1
[4] = Toxicity in BALB/c mouse xenografted with human MDA-MB-468 cells assessed as mortality at 50 mg/kg, ip administered every 2 days for 34 days; assay type: organism-based; settings: in vivo
Procedure, shortened: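 Nude mice bearing subcutaneous right-flank MDA-MB-468 tumours (2 × 10^6 exponential-phase cells implanted). Randomised at about 100 mm³ tumour volume; 6 mice per group. Dosed ip every 2 days for 34 days. Vehicle controls received PBS with 5% DMSO. Body weight and tumour size recorded every 2 days; tumour volume calculated as ab²/2 from caliper diameters.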

MDA-MB-468 [5] = assay: Induction of apoptosis in human MDA-MB-468 cells assessed as late apoptotic cells at 1 uM measured after 72 hrs by Annexin V-FITC/propidium iodide staining based flow cytometry (reference value: 0.78%); assay type: functional
MDA-MB-468 [6] = assay: Inhibition of PI3K in human MDA-MB-468 cells assessed as reduction in RAD51 foci formation at 1 uM measured after 72 hrs by DAPI staining based immunofluorescence microscopic analysis; assay type: cell-based
Procedure, shortened: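 RAD51 foci in MDA-MB-468 cells on coverslips after 72 h drug exposure. Cells fixed (3% formaldehyde), permeabilized (0.1% Triton X-100), blocked in 10% FBS/PBS, incubated overnight at 4 °C with rabbit anti-RAD51 polyclonal, then secondary antibody plus DAPI. Foci and percent positive cells (>5 foci per cell) counted from about 200 cells. Mean ± SD of three independent experiments.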

MDA-MB-468 [7] = assay: Inhibition of PI3K in human MDA-MB-468 cells assessed as reduction in BRCA2 mRNA level at 1 uM by Trizol reagent-based RT-PCR analysis; assay type: cell-based
Procedure, shortened: (§2)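 Total RNA from treated MDA-MB-468 cells extracted with TRIzol. BRCA1 or BRCA2 mRNA quantified by real-time PCR with GAPDH as internal control. Results given as fold change relative to the internal control. Mean ± SD of three independent experiments.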

MDA-MB-468 [8] = assay: Inhibition of PI3K in human MDA-MB-468 cells assessed as reduction in BRCA1 mRNA level at 1 uM by Trizol reagent-based RT-PCR analysis; assay type: cell-based; procedure, shortened: as §2
HCC1937 = assay: Antiproliferative activity against human HCC1937 cells measured after 7 days by Celltiter-glo assay; assay type: functional, cell-based; settings: HCC1937, 168 h; procedure, shortened: as §1
MDA-MB-468 [9] = assay: Activation of ERK in human MDA-MB-468 cells assessed as increase in ERK autophosphorylation at T202 residue at 1 uM measured after 6 to 72 hrs by Western blot analysis; assay type: cell-based
Procedure, shortened: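 MDA-MB-468 cells seeded in six-well plates, incubated overnight, then treated for 6 h, with 1‰ (v/v) DMSO medium as control. Lysates cleared at 4 °C, protein quantified by BCA, resolved by 8-12% SDS-PAGE and transferred to PVDF. Membranes blocked in 5% BSA/TBST, probed with primary antibodies (pERK-Thr202, total ERK, cleaved PARP, β-actin) and HRP secondary. ECL detection, band densitometry.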

MDA-MB-468 [10] = assay: Antitumor activity against human MDA-MB-468 cells xenografted in BALB/c mouse assessed as tumor growth inhibition at 50 mg/kg, ip administered every 2 days for 34 days and measured at 2 days interval during compound dosing relative to control; assay type: functional; settings: MDA-MB-468, ip, read-out: TGI
MDA-MB-468 [11] = assay: Induction of DNA damage in human MDA-MB-468 cells at 1 uM measured after 72 hrs by comet assay; assay type: functional, cell-based
Procedure, shortened: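 MDA-MB-468 cells treated for 72 h, harvested and run in a neutral comet assay. Ethidium bromide staining after electrophoresis. About 200 cell images per group analysed with CASP. DNA damage scored as tail intensity (percentage DNA in tail) and olive tail moment. Mean ± SD of three independent experiments.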

MDA-MB-468 [12] = assay: Antiproliferative activity against human MDA-MB-468 cells measured after 7 days by Celltiter-glo assay; assay type: functional, cell-based; settings: MDA-MB-468, 168 h; procedure, shortened: as §1
MDA-MB-468 [13] = assay: Inhibition of PI3K in human MDA-MB-468 cells assessed as reduction in AKT phosphorylation at S473 residue at 1 uM measured after 6 to 72 hrs by Western blot analysis; assay type: cell-based
Procedure, shortened: (§3)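 MDA-MB-468 cells seeded overnight, then exposed for 6 h; control medium contained 1‰ DMSO. Lysates run on 8–12% SDS-PAGE and transferred to PVDF. Blots blocked in 5% BSA/TBST and probed for pAKT-Ser473/total AKT or pS6-Ser240/total S6, with β-actin as loading control. HRP secondary with ECL detection; bands quantified by densitometry. Three independent experiments.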

MDA-MB-468 [14] = assay: Inhibition of PI3K in human MDA-MB-468 cells assessed as reduction in pS6 phosphorylation at S240 residue at 1 uM measured after 6 to 72 hrs by Western blot analysis; assay type: cell-based; procedure, shortened: as §3
MDA-MB-468 [15] = assay: Induction of apoptosis in human MDA-MB-468 cells assessed as necrotic cells at 1 uM measured after 72 hrs by Annexin V-FITC/propidium iodide staining based flow cytometry (reference value: 0.13%); assay type: functional
MDA-MB-468 [16] = assay: Induction of apoptosis in human MDA-MB-468 cells assessed as early apoptotic cells at 1 uM measured after 72 hrs by Annexin V-FITC/propidium iodide staining based flow cytometry (reference value: 3.88%); assay type: functional
MDA-MB-468 [17] = assay: Inhibition of PI3K in human MDA-MB-468 cells assessed as increase in gammaH2AX foci formation at 1 uM measured after 72 hrs by DAPI staining based immunofluorescence microscopic analysis; assay type: cell-based
Procedure, shortened: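 MDA-MB-468 cells on coverslips given drugs for 72 h. Fixed in 3% formaldehyde, permeabilized with 0.1% Triton X-100, blocked in 10% FBS/PBS, then rabbit anti-γH2AX (Ser139) overnight at 4 °C. Secondary antibody and DAPI stain followed. About 200 cells scored for foci; a cell was positive with more than 5 foci. Three independent experiments.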

MDA-MB-468 [18] = assay: Induction of apoptosis in human MDA-MB-468 cells assessed as increase in cleaved PARP level at 1 uM […] by Western blot analysis; assay type: functional, cell-based

- pIC50 [1]: 8.21
- pIC50 [2]: 7.35
SMILES: O=C(c1cc(Cc2n[nH]c(=O)c3ccccc23)ccc1F)N1CCc2c(nc(-c3cccc4[nH]ncc34)nc2N2CCOCC2)C1

- pIC50 [1]: 8.93
- pIC50 [2]: 6.48
SMILES: Nc1ccc(-c2nc(N3CCOCC3)nc(N3CCN(C(=O)c4cc(Cc5n[nH]c(=O)c6ccccc56)ccc4F)CC3)n2)cc1

- pIC50 [1]: 8.02
- pIC50 [2]: 6.77
SMILES: Nc1cc(C(F)(F)F)c(-c2nc(N3CCOCC3)nc(N3CCN(C(=O)c4cc(Cc5n[nH]c(=O)c6ccccc56)ccc4F)CC3)n2)cn1

- Ratio IC50 (Homo sapiens): 120
- pIC50 [1]: 9.08
- pIC50 [2]: 7.04
SMILES: Nc1ncc(-c2nc(N3CCOCC3)nc(N3CCN(C(=O)c4cc(Cc5n[nH]c(=O)c6ccccc56)ccc4F)CC3)n2)cn1

- pIC50 [1]: 8.95
- pIC50 [2]: 5.92
SMILES: Nc1ncc(-c2nc(N3CCOCC3)nc(N3CCN(C(=O)c4cc(Cc5n[nH]c(=O)c6ccccc56)ccc4F)CC3)n2)cc1C(F)(F)F

SMILES: Nc1ncc(-c2nc3c(c(N4CCOCC4)n2)CCN(C(=O)c2cc(Cc4n[nH]c(=O)c5ccccc45)ccc2F)C3)cn1
- pIC50 (HCT-116): 5.80
- viability at 1 µM (MDA-MB-468 [3]): 65.9%
- pIC50 (MDA-MB-231): 5.45
- Activity [4]: Non-Toxic
- Activity (MDA-MB-468 [5]): 19.4%
- inhibition (MDA-MB-468 [6]): Active
- inhibition (MDA-MB-468 [7]): Active
- inhibition (MDA-MB-468 [8]): Active
- pIC50 (HCC1937): 5.46
- pIC50 [1]: 8.59
- Activity (MDA-MB-468 [9]): Active
- inhibition in vivo at 50 mg/kg (MDA-MB-468 [10]): 52.7%
- Activity (MDA-MB-468 [11]): Active
- pIC50 (MDA-MB-468 [12]): 5.59
- inhibition (MDA-MB-468 [13]): Active
- inhibition (MDA-MB-468 [14]): Active
- Activity (MDA-MB-468 [15]): 1.15%
- Activity (MDA-MB-468 [16]): 14.6%
- inhibition (MDA-MB-468 [17]): Active
- Activity (MDA-MB-468 [18]): Active
- pIC50 [2]: 8.32

- pIC50 [1]: 9.19
- pIC50 [2]: 6.20
SMILES: O=C(c1cc(Cc2n[nH]c(=O)c3ccccc23)ccc1F)N1CCN(c2nc(-c3cccc4[nH]ccc34)nc(N3CCOCC3)n2)CC1

- pIC50 [1]: 8.31
- pIC50 [2]: 7.36
SMILES: O=C(c1cc(Cc2n[nH]c(=O)c3ccccc23)ccc1F)N1CCc2c(nc(-c3cccc4[nH]ccc34)nc2N2CCOCC2)C1

- pIC50 [1]: 9.14
- pIC50 [2]: 6.15
SMILES: Nc1ccc(-c2nc(N3CCOCC3)nc(N3CCN(C(=O)c4cc(Cc5n[nH]c(=O)c6ccccc56)ccc4F)CC3)n2)c(F)c1
